From ChEMBL document CHEMBL1145984 (J Med Chem, 2003)

Molecular target: T1, Aminopeptidase N (Sus scrofa, UniProt P15145)
T1 sequence (P15145 whole entry): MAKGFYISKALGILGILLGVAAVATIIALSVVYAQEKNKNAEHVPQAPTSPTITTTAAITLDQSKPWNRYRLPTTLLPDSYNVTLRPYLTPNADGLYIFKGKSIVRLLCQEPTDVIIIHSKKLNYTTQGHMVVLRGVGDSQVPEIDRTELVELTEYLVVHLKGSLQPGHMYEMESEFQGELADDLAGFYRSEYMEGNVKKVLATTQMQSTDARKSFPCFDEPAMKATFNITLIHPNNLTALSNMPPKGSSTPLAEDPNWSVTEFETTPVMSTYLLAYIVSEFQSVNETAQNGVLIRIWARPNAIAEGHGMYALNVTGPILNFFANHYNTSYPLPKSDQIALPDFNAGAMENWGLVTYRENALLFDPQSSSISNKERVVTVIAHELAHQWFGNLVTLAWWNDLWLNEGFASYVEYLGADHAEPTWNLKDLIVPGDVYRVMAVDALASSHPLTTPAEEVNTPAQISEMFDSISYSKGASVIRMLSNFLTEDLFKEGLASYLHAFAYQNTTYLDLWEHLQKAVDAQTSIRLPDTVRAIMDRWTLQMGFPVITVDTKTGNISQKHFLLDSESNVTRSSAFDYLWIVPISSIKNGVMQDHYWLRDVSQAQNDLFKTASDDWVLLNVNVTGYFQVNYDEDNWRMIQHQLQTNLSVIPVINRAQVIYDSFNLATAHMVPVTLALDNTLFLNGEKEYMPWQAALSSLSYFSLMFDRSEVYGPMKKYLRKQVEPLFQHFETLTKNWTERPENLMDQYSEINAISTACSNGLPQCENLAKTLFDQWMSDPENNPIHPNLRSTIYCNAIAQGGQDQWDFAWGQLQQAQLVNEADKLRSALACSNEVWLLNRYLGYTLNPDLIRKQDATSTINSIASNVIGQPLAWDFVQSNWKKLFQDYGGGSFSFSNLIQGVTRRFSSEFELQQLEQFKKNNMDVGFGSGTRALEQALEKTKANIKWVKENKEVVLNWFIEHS
Assay: Binding affinity towards aminopeptidase N (APN) from pig kidney
How it was run: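 Porcine kidney APN (lyophilized, diluted in 50 mM potassium phosphate pH 7.2; 4 µg/mL final), inhibitor preincubated 60 min at room temperature, inhibitor solutions adjusted to pH 7.5. L-leucine p-nitroanilide 0.05–0.6 mM final starts reaction; A405 followed 10 min at 25 °C. Ki from Lineweaver-Burk plots of initial linear velocities, 3–4 inhibitor concentrations, each measured twice.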

Row | Structure (SMILES) | Ki
1 | NC(CCc1ccccc1)P(=O)(O)CC(Cc1ccccc1)C(=O)O (stereo unspecified) | 0.276 µM
2 | CC(C)CC(CP(=O)(O)C(N)CCc1ccccc1)C(=O)O (stereo unspecified) | 1.01 µM
3 | CC(C)CC(CP(=O)(O)C(N)CC(C)C)C(=O)O (stereo in doubt; 27) | 1.02 µM
4 | CC(C)CC(N)P(=O)(O)CCC(=O)O (stereo unspecified) | 1.41 µM
5 | CC(C)CC(N)P(=O)(O)O (stereo unspecified) | 55 µM
6 | NC(CCc1ccccc1)P(=O)(O)CC(Cc1ccc(O)cc1)C(=O)O (stereo unspecified) | 0.036 µM
